Results taken from ChEMBL document CHEMBL1154181 (J Med Chem, 2009).

Assays:
Mus musculus [1] = assay: Antinociceptive activity against thermal nociception in po dosed CD1 mouse assessed as latency period to elicit jumping or hind paw licking at 1 mg/kg, po measured after 15 to 90 mins postdose by hot plate method in presence of 0.1 to 1 mg/kg, ip alpha-1-adrenergic receptor antagonist prazosin administered 15 mins before compound infusion; type: functional
Summary of the method: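 Male CD-1 mice given prazosin ip (0.1 or 1 mg/kg) 15 min before oral dosing at 1 mg/kg. Tail flick: radiant heat 3–4 cm from the tail tip, cut-off 15 s. Hot plate: 48.5 °C, cut-off 60 s. Baseline is the mean of three readings 15 min apart. Latency followed over time and expressed as %MPE.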

[2] = biological target: T1, Alpha-1B adrenergic receptor (Rattus norvegicus, UniProt P15823); assay: Displacement of [3H]prazosin from adrenergic Alpha-1B receptor in Wistar rat liver membrane after 60 mins; type: cell membranes
T1 sequence (P15823 whole entry): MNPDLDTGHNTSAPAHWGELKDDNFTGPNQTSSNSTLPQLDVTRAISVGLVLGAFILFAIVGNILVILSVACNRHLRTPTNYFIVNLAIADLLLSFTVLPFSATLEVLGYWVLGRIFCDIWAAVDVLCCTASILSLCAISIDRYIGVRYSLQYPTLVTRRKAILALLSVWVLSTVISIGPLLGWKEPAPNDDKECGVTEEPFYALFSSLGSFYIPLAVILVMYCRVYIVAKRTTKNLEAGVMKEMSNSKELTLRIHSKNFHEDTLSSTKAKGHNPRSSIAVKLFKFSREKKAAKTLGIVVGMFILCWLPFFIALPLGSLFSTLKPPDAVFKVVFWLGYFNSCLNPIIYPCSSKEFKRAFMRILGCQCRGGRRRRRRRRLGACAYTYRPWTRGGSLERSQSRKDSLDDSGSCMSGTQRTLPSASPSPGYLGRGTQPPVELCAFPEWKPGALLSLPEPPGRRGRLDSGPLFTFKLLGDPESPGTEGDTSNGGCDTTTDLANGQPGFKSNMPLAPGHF

Mus musculus [3] = assay: (§1) Antinociceptive activity against radiant heat-induced nociception in po dosed CD1 mouse assessed as increase in tail withdrawal latency measured after 15 to 120 mins postdose by tail flick test in presence of 50 mg/kg, ip GABAB receptor antagonist CGP-35348 administered 30 mins before compound infusion; type: functional
Summary of the method: (§2)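 Antagonist given ip 30 min before oral dosing (naloxone 1, mecamylamine 2, yohimbine 2, CGP 35348 50 mg/kg). Tail flick with radiant heat at the tail tip, cut-off 15 s; latencies at 15–120 min converted to %MPE. Peak-time quantal response (≥50% MPE); ED50 from at least four groups of six male CD-1 mice.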

Mus musculus [4] = assay: as §1, with “2” for “50”, “alpha-2-adrenergic” for “GABAB”, “yohimbine hydrochloride” for “CGP-35348”; type: functional; summary of the method: as §2
Mus musculus [5] = assay: Antinociceptive activity against thermal nociception in po dosed CD1 mouse assessed as increase in latency period to elicit jumping or hind paw licking measured after 15 to 90 mins postdose by hot plate method; type: functional

C=Cc1c(C)nn(CCCN2CCN(c3ccc(C)cc3)CC2)c(=O)c1N
Activity (Mus musculus [1]): 120 min
IC50 [2]: 102 nM
ED50 (Mus musculus [3]): 0.5 mg/kg
ED50 (Mus musculus [4]): 6.1 mg/kg
ED50 (Mus musculus [5]): 0.5 mg/kg
